Test system: BT-549
Assay: Antiproliferative activity against human BT549 cells assessed as cell growth at 10 uM
Assay type: functional
Settings: read-out: Activity
Summary of the method: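 NCI 60 cell line panel, single-dose screen (10^-5 M) run by the developmental therapeutics program protocol. Results are given as growth percent of treated cells relative to untreated control cells for each line.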

Cc1ccc(-c2nc3ccc4c(c3[nH]2)C(=O)c2ccccc2C4=O)cc1 showed a growth at 10 µM of 94.1%.
